Values belong to the compound of their own block, whether it stands above or below them. Activity calls are given as the source filed them. The calls are words filed in the database; no cut-off is given here.
Tests used:
[1] = target: T1, Metalloproteinase inhibitor 3 (Homo sapiens, UniProt P35625); test: Binding affinity to FLAG-tagged human TIMP3 expressed in HEK293 cells assessed as dissociation constant; assay type: cell-based
T1 sequence (P35625 whole entry): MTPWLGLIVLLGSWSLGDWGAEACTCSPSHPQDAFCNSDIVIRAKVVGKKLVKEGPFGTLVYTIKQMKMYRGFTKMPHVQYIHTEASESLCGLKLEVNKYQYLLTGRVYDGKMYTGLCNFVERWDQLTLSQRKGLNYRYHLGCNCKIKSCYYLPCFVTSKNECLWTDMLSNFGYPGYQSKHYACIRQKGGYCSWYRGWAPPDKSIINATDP

SW1353 [2] = test: Induction of TIMP3 protein level in human HTB-94 cells at 100 ug/ml incubated for 36 hrs by Western blotting analysis; assay type: functional, cell-based; conditions: dose 100.0 µg/ml
Method in brief: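 HTB94 cells (5×10^5/well) washed in serum-free DMEM and treated 36 h with 100 μg/mL in serum-free DMEM. Conditioned medium was TCA-precipitated and run on non-reducing 15% SDS-PAGE, then transferred to PVDF. TIMP-3 was detected with rabbit anti-TIMP-3 and an IRDye 800CW secondary by infrared imaging. Values are expressed as % of 100 μg/mL suramin-treated samples on the same blot. n = 3, mean ± SD.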

[3] = Induction of TIMP3 protein level in human HTB-94 cells incubated for 36 hrs by slot blotting analysis relative to 100 ug/ml suramin; assay type: functional, cell-based; conditions: SW1353, 36 h
Method in brief: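 Dose-response over 0–250 μg/mL for 36 h in serum-free DMEM using HTB94 cells (5×10^5/well). TIMP-3 in TCA-concentrated medium was measured by slot blot with anti-TIMP-3/IRDye 800CW detection, normalised to 100 μg/mL suramin on each blot. EC50 was fitted with a one-site specific binding model. n = 3, mean ± SD.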

SW1353 [4] = test: Effect on LRP1 mRNA level in human HTB-94 cells at 50 to 200 ug/ml incubated for 36 hrs by RT-qPCR analysis; assay type: functional, cell-based; conditions: dose 50-200 µg/ml
Method in brief: (§1)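 HTB94 cells (5×10^5/well) plated overnight, washed three times, then treated with analogue (50–200 μg/mL) in serum-free DMEM for 36 h. RNA was isolated and transcripts quantified by RT-qPCR (ΔΔCt), normalised to RN18S1 and to untreated cells. n = 3, mean ± SD.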

SW1353 [5] = test: Effect on ADAMTS4 mRNA level in human HTB-94 cells at 50 to 200 ug/ml incubated for 36 hrs by RT-qPCR analysis; assay type: functional, cell-based; conditions: dose 50-200 µg/ml; method in brief: as §1
SW1353 [6] = test: Effect on ADAMTS5 mRNA level in human HTB-94 cells at 50 to 200 ug/ml incubated for 36 hrs by RT-qPCR analysis; assay type: functional, cell-based; conditions: dose 50-200 µg/ml; method in brief: as §1
SW1353 [7] = test: Effect on MMP13 mRNA level in human HTB-94 cells at 50 to 200 ug/ml incubated for 36 hrs by RT-qPCR analysis; assay type: functional, cell-based; conditions: dose 50-200 µg/ml; method in brief: as §1
[8] = Cytotoxicity against porcine Chondrocyte assessed cell number at 100 ug/ml incubated for 3 days by MTS assay; assay type: toxicity, cell-based, Sus scrofa; conditions: pig, 72 h, dose 100 µg/ml, time 3 day
Method in brief: (§2)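 Primary porcine chondrocytes, released by pronase E then type II collagenase digestion of cartilage and plated at 10^4/well, were washed in serum-free DMEM. They were exposed to 100 μg/mL analogue, with or without IL-1β (10 ng/mL), for 3 days. Cell number was read by MTS against a twice freeze/thawed control. n = 3 biological replicates, mean ± SD.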

[9] = Cytotoxicity against porcine Chondrocyte assessed cell number at 100 ug/ml incubated for 3 days in presence of IL-1beta by MTS assay; assay type: toxicity, cell-based, Sus scrofa; conditions: pig, 72 h, dose 100 µg/ml, time 3 day; method in brief: as §2
[10] = Induction of TIMP3 protein level in human HTB-94 cells at 100 ug/ml incubated for 36 hrs by slot blotting analysis relative to suramin; assay type: functional, SW1353; conditions: dose 100 µg/ml
Method in brief: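 Serum-free 36 h treatment (100 μg/mL) of HTB94 cells (5×10^5/well). TCA-concentrated conditioned medium was slot-blotted onto nitrocellulose and probed with rabbit anti-TIMP-3 and an IRDye 800CW secondary, then imaged by infrared fluorescence. Pixel volume is expressed relative to 100 μg/mL suramin samples on the same blot (100%). n = 3, mean ± SD.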

Sus scrofa = organism: Sus scrofa; test: Inhibition of cartilage degradation in porcine cartilage explants assessed as inhibition of IL-1beta-induced aggrecan release at 100 ug/ml measured after 3 days by DMMB assay; assay type: functional, tissue-based; conditions: Cartilage tissue, dose 100.0 µg/ml, time 3.0 day
Method in brief: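 Porcine metacarpophalangeal cartilage explants (3–9-month-old pigs), rested 48 h after dissection, were washed and treated 72 h with IL-1β (10 ng/mL) plus 100 μg/mL analogue. Medium was DMEM with 0.1% FCS, amphotericin B and 10 mM HEPES. Aggrecan released into the medium was measured by DMMB assay. n = 3 biological × 2 technical replicates, mean ± SD.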

SW1353 [11] = test: Cytotoxicity against human HTB-94 cells assessed as cell viability at 100 ug/ml measured after 36 h by MTS assay
SW1353 [12] = test: Effect on TIMP3 mRNA level in human HTB-94 cells at 50 to 200 ug/ml incubated for 36 hrs by RT-qPCR analysis; assay type: functional, cell-based; conditions: dose 50-200 µg/ml; method in brief: as §1

Structure (SMILES): Cc1ccc(C(=O)Nc2ccc(P(=O)(O)O)cc2P(=O)(O)O)cc1NC(=O)c1cccc(NC(=O)Nc2cccc(C(=O)Nc3cc(C(=O)Nc4ccc(P(=O)(O)O)cc4P(=O)(O)O)ccc3C)c2)c1
Kd [1]: > 100 nM

Structure (SMILES): Nc1ccc(C(=O)Nc2cc(S(=O)(=O)O)cc3cc(S(=O)(=O)O)cc(S(=O)(=O)O)c23)cc1
Activity (SW1353 [2]): inactive

Structure (SMILES): O=C(Nc1ccc(C(=O)Nc2cc(S(=O)(=O)O)cc3cc(S(=O)(=O)O)cc(S(=O)(=O)O)c23)cc1)c1ccc([N+](=O)[O-])cc1
Activity (SW1353 [2]): inactive

Structure (SMILES): Nc1ccc(C(=O)Nc2ccc(C(=O)Nc3cc(S(=O)(=O)O)cc4cc(S(=O)(=O)O)cc(S(=O)(=O)O)c34)cc2)cc1
Activity (SW1353 [2]): inactive

Structure (SMILES): O=C(Nc1cccc(C(=O)Nc2ccc(C(=O)Nc3cc(S(=O)(=O)O)cc4cc(S(=O)(=O)O)cc(S(=O)(=O)O)c34)cc2)c1)Nc1cccc(C(=O)Nc2ccc(C(=O)Nc3cc(S(=O)(=O)O)cc4cc(S(=O)(=O)O)cc(S(=O)(=O)O)c34)cc2)c1
Activity [10]: -50%
inhibition (Sus scrofa): Active
Activity (SW1353 [11]): Non-Toxic

Structure (SMILES): O=C(Nc1cc(S(=O)(=O)O)cc2cc(S(=O)(=O)O)cc(S(=O)(=O)O)c12)c1ccc([N+](=O)[O-])cc1
Activity (SW1353 [2]): inactive

Further lines, with some results ahead:

Kd [1]: > 100 nM
Structure (SMILES): O=C(Nc1cccc(C(=O)Nc2cc(S(=O)(=O)O)cc3ccc(S(=O)(=O)O)cc23)c1)Nc1cccc(C(=O)Nc2cc(S(=O)(=O)O)cc3ccc(S(=O)(=O)O)cc23)c1

Kd [1]: 1.55 nM
Structure (SMILES): O=C(Nc1cccc(C(=O)Nc2cc(C(=O)Nc3ccc(S(=O)(=O)O)c4cc(S(=O)(=O)O)cc(S(=O)(=O)O)c34)ccc2F)c1)Nc1cccc(C(=O)Nc2cc(C(=O)Nc3ccc(S(=O)(=O)O)c4cc(S(=O)(=O)O)cc(S(=O)(=O)O)c34)ccc2F)c1

Kd [1]: 4.66 nM
Structure (SMILES): O=C(Nc1cc(C(=O)Nc2ccc(S(=O)(=O)O)cc2S(=O)(=O)O)cc(C(=O)Nc2ccc(S(=O)(=O)O)cc2S(=O)(=O)O)c1)Nc1cc(C(=O)Nc2ccc(S(=O)(=O)O)cc2S(=O)(=O)O)cc(C(=O)Nc2ccc(S(=O)(=O)O)cc2S(=O)(=O)O)c1

EC50 [3]: 15000 nM
Structure (SMILES): Cc1ccc(C(=O)Nc2ccc(S(=O)(=O)O)c3cc(S(=O)(=O)O)cc(S(=O)(=O)O)c23)cc1NC(=O)c1cccc(NC(=O)Nc2cccc(C(=O)Nc3cc(C(=O)Nc4ccc(S(=O)(=O)O)c5cc(S(=O)(=O)O)cc(S(=O)(=O)O)c45)ccc3C)c2)c1 [SURAMIN]
Activity (SW1353 [2]): Active
Activity (SW1353 [4]): inactive
Activity (SW1353 [5]): inactive
Activity (SW1353 [6]): inactive
Activity (SW1353 [7]): inactive
Activity [8]: Non-Toxic
Activity [9]: Non-Toxic

EC50 [3]: 17000 nM
Structure (SMILES): O=C(Nc1ccc(C(=O)Nc2ccc(C(=O)Nc3ccc(S(=O)(=O)O)c4cc(S(=O)(=O)O)cc(S(=O)(=O)O)c34)cc2)cc1)Nc1ccc(C(=O)Nc2ccc(C(=O)Nc3ccc(S(=O)(=O)O)c4cc(S(=O)(=O)O)cc(S(=O)(=O)O)c34)cc2)cc1

Kd [1]: 26.5 nM
Structure (SMILES): O=C(Nc1cccc(C(=O)Nc2ccc(S(=O)(=O)O)c3cc(S(=O)(=O)O)cc(S(=O)(=O)O)c23)c1)Nc1cccc(C(=O)Nc2ccc(S(=O)(=O)O)c3cc(S(=O)(=O)O)cc(S(=O)(=O)O)c23)c1

EC50 [3]: 19000 nM
Structure (SMILES): O=C(Nc1ccc(C(=O)Nc2ccc(C(=O)Nc3cc(S(=O)(=O)O)cc4cc(S(=O)(=O)O)cc(S(=O)(=O)O)c34)cc2)cc1)Nc1ccc(C(=O)Nc2ccc(C(=O)Nc3cc(S(=O)(=O)O)cc4cc(S(=O)(=O)O)cc(S(=O)(=O)O)c34)cc2)cc1
Activity (SW1353 [2]): Active
Activity [10]: 30%
Activity (SW1353 [12]): inactive
Activity (SW1353 [4]): inactive
Activity (SW1353 [5]): inactive
Activity (SW1353 [6]): inactive
Activity (SW1353 [7]): inactive
Activity [8]: Non-Toxic
Activity [9]: Non-Toxic

Kd [1]: 6.88 nM
Structure (SMILES): O=C(Nc1cc(C(=O)Nc2ccc(S(=O)(=O)O)cc2)cc(C(=O)Nc2ccc(S(=O)(=O)O)cc2)c1)Nc1cc(C(=O)Nc2ccc(S(=O)(=O)O)cc2)cc(C(=O)Nc2ccc(S(=O)(=O)O)cc2)c1

EC50 [3]: 17000 nM
Structure (SMILES): O=C(Nc1ccc(C(=O)Nc2cccc(C(=O)Nc3cc(S(=O)(=O)O)cc4cc(S(=O)(=O)O)cc(S(=O)(=O)O)c34)c2)cc1)Nc1ccc(C(=O)Nc2cccc(C(=O)Nc3cc(S(=O)(=O)O)cc4cc(S(=O)(=O)O)cc(S(=O)(=O)O)c34)c2)cc1
Activity [10]: -50%
inhibition (Sus scrofa): Active
Activity (SW1353 [11]): Non-Toxic

From ChEMBL document CHEMBL5325487, “Suramin analogues protect cartilage against osteoarthritic breakdown by increasing levels of tissue inhibitor of metalloproteinases 3 (TIMP-3) in the tissue” (Bioorg Med Chem, 2023)
